# Assay outcomes as filed in PubChem.
# A selection: hits, their analogues and other compounds. The true share with any hit is near 2.5%.
# HIV Env fusion = inhibitors of HIV Env-mediated cell fusion; HeLa-JRFL Env/CEM21 cell fusion, luciferase; inhibition, % at 12.3 µM; 1.1% of 360,000 active; AID 651610;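 active = mean replicate inhibition score of at least 50 and every replicate individually at or above 50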;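 also: 0% = plate neutral controls and 100% = maraviroc near 300 nM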
# Glyco luc inh = blocks N-linked glycosylation in D54 reporter cells; 0.23% of 360,000 active; reporter increase, % at 12.5 µM; AID 588692; D54 ERlucT glycosylation luciferase reporter, 24 h; percent of 100 nM tunicamycin response;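 active = mean luciferase reporter signal, scaled so untreated is 0 and the glycosylation-blocking control 100, at or above a set limit in every replicate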;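 also: luciferase carries N-glycosylation sites so blocking glycosylation raises the light; 0% = median of neutral control wells and 100% = median of 100 nM tunicamycin wells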
# PAX8 reporter = lowers PAX8-driven luciferase in RMG-I cells; RMG-I TPO-luciferase reporter, SteadyGlo, 24 h; inhibition, % at 12.6 µM; 1.2% of 360,000 active; AID 652154;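 active = mean replicate inhibition at least 60% with every replicate also reaching 60%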;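 also: luciferase light reporting Pax8 driven TPO promoter activity; plate controls were median of neutral control wells for no effect and mitoxantrone controls for full effect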
# FN deposit inh = fibronectin deposition inhibition. AH1F fibroblasts, Alexa488-fibronectin deposition fluorescence, overnight. inhibition, % at 12.6 µM. 0.086% of 350,000 active;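 active = mean inhibition across replicates of 30% or more, regardless of how many single replicates reach that level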;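 also: positive control wells lacked labelled fibronectin entirely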
#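 Assay system: AH1F fibroblast monolayer, labelled fibronectin deposition. Amount: 10000 cells per well. Also added: labelled fibronectin 24 nM. Compound: single-point pinned compound. Incubation: cell attachment 1 h, compound and FN exposure overnight. Detection: fluorescence after three HBSS washes, excitation 485 nm, emission 525 nm. Read-out: inhibition of fibronectin deposition signal.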
# EWS-Fli inh = EWS/Fli transcriptional activity inhibition; A673 NR0B1-luciferase reporter, viability-normalised; inhibition, % at 12.6 µM; 0.67% of 350,000 active; AID 651661;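 active = mean inhibition of at least 50% after viability correction, with every replicate also passing that limit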;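 also: firefly luciferase signal divided by Alamar Blue viability fluorescence both relative to DMSO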
# MLL AF4-AF9 inh = inhibitors of human MLL-AF4/AF9 interaction | P42568 | AlphaScreen, biotin-AF4 peptide binding to FLAG-AF9 | inhibition, % at 10 µM | 0.47% of 350,000 active | AID 651704;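 active = every replicate reaching a set inhibition limit, whatever the replicate mean, cut at about 25% in these data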;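 also: 0% = plate neutral control median and 100% = total signal loss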
# Target sequence (P42568 whole entry, looked up): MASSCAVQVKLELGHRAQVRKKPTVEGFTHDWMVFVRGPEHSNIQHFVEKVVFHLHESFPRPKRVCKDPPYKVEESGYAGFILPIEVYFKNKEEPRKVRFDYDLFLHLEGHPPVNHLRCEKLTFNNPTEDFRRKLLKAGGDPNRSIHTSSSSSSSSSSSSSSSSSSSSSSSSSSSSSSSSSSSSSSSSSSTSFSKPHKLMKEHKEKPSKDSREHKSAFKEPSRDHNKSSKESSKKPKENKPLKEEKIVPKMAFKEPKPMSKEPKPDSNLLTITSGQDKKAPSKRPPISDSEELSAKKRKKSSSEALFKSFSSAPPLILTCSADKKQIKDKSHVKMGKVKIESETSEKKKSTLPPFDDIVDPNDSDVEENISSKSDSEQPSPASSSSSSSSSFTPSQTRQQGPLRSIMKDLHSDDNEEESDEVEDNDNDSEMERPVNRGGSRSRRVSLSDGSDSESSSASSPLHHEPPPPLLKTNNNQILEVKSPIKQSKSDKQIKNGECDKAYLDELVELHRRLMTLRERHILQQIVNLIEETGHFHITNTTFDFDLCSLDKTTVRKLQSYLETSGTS
# Numbers without * were called inactive; ? = inconclusive; · = not tested or not shown; [ ] = remark or other dose.
SMILES,HIV Env fusion,Glyco luc inh,PAX8 reporter,FN deposit inh,EWS-Fli inh,MLL AF4-AF9 inh
COc1ccc(-c2csc(Nc3cccc(C)n3)n2)cc1,-232,-9,-132,1,-137,-1
CCCCC1(Cc2cccc([N+](=O)[O-])c2)C(=O)N(c2ccccc2)N(c2ccccc2)C1=O,120*,-6,38,4,·,·
CC(C)NC(=O)Nc1ccc2c(c1)C(=O)N([C@H](C)CO)C[C@@H](C)[C@H](CN(C)Cc1ccccc1)O2,-11[16.7 µM],·,6,·,-10,-3
COC(=O)N(C)c1nc2ccccc2s1,·,-1,·,·,·,·
O=C(NCCNC(=O)c1cc(OCC(F)(F)F)ccc1OCC(F)(F)F)Nc1cccc(C(F)(F)F)c1,84*,-3,·,·,·,·
C[C@@H]1CN([C@H](C)CO)C(=O)c2cc(NS(=O)(=O)c3ccc(Cl)cc3)ccc2O[C@@H](C)CCCCO[C@H]1CN(C)C(=O)Nc1ccc(C(F)(F)F)cc1,55*[16.7 µM],·,102*,·,33,-1
Cc1ccc(-n2c(=O)[nH]c3c(oc4ccccc43)c2=O)cc1,7,-1,-12,31*,-18,-5
O=C1C(N2CCOCC2)=C(n2nnc3ccccc32)C(=O)c2ccccc21,80*,-18,83*,13,·,·
CS(=O)(=O)N1[C@@H]2c3ccc(-c4cccc(F)c4)c(=O)n3C[C@H]1[C@H](CO)[C@H]2C(=O)N1CCOCC1,·,·,1,·,-6,-3
C[C@@H]1CN([C@@H](C)CO)C(=O)c2cc(C#Cc3cccc(F)c3)cnc2O[C@H]1CN(C)CC1CCCC1,1[16.7 µM],·,·,·,11,8
CC1CCN(c2c(NCc3ccc(C(=O)N(C)C4CCCCC4)cc3)c(=O)c2=O)CC1,5,-1,6,-4,1,-2
Cc1nc2c(=O)n(C)c(=O)n(C)c2nc1Cl,-7,7,111*,-8,59*,-1
CO[C@@H]1CN(C)C(=O)c2ccc(NC(C)=O)cc2OC[C@@H](C)N(Cc2ccncc2)C[C@H]1C,·,·,·,-7,4,·
Cc1nc(SCC(=O)Nc2nccs2)c(C#N)c(C)c1C,-4,-20,0,-3,72*,-1
O=C(NC1C=CS(=O)(=O)C1)c1sc2ccccc2c1Cl (stereo not given),·,32*,·,·,·,·
C[C@@H]1CN([C@H](C)CO)S(=O)(=O)c2ccc(-c3cncnc3)cc2O[C@@H]1CN(C)Cc1cccnc1,14[16.7 µM],·,·,·,11,2
Cc1ccc(S(=O)(=O)N(C)C[C@H]2Oc3ccc(NC(=O)c4ccncc4)cc3CC(=O)N([C@@H](C)CO)C[C@@H]2C)cc1,·,·,-1,·,4,-1
COc1cccc(/C=N/NC(=O)CC2C(=O)NN=C2C)c1O (stereo not given),70*,2,·,0,·,·
O=C(C1CC1)N1CC(=O)N2[C@@H](CO)[C@@H](c3ccc(C#CCc4ccccc4)cc3)[C@@H]2C1,·,·,-5,-16,-2,-3
CCCCCCSc1ccc([C@@H]2[C@H]3C(=O)N(CC)C(=O)[C@H]3[C@]3(C(=O)OC)CCCCN23)cc1OC,27,-4,12,5,4,48*
Cc1nc2cc(-c3ccccc3)sc2c(=O)n1N,64*,-22,76*,1,76*,1
Clc1ccc(-c2cc(-c3ccccc3)on2)cc1,-195,-4,-240,2,-107,·
Cc1cc2nc(-c3ccc(SCC(=O)Nc4ccc(S(=O)(=O)NC5CC5)cc4)nc3)[nH]c2cc1C,·,-8,56,3,0,11
COc1cc(OC)c2c(-c3ccccc3)cc(=O)oc2c1C(CCN1CCCCC1)c1ccc(N(C)C)cc1 (stereo not given),·,-10,·,·,·,·
CCc1ccc(N=C2NC(=O)/C(=C/c3cc(OC)c(O)c(OC)c3)S2)cc1,-30,7,3,5,3,9
SMILES,HIV Env fusion,Glyco luc inh,PAX8 reporter,FN deposit inh,EWS-Fli inh,MLL AF4-AF9 inh
COc1ccc(CNc2oc(-c3cccc4ccccc34)nc2C#N)cc1,·,-2,·,·,14,2
Cc1ccc[n+](C(C)C(=O)c2ccc(-c3ccccc3)cc2)c1 (stereo not given),7,2,57,4,12,8
O=C(Nc1nc(-c2ccccn2)cs1)c1cccc(S(=O)(=O)N2CCOCC2)c1,·,-8,81*,·,14,-4
CN(C)c1nc2c(N)ncnc2n1C1OC(CO)C(O)C1O (stereo not given),7,1,5,-5,5,2
Cc1ccccc1-c1cnc2c(c1)C(=O)N([C@H](C)CO)C[C@@H](C)[C@H](CN(C)C(=O)c1ccc(F)cc1)O2,-2[16.7 µM],·,·,12,-2,-4
CC(=O)Nc1ccc(-c2ccnc3c2CC(C)(C(=O)NCc2ccco2)O3)cc1 (stereo not given),40,20,40,11,54*,3
COc1ccc(N2CCN(C(=O)c3[nH]c(C(F)(F)F)nc3-c3ccccc3)CC2)cc1,-15,0,8,4,-9,3
Cc1ccc2nc3cc([N+](=O)[O-])cc([N+](=O)[O-])c3cc2c1,-28,-5,6,-18,61*,-1
CCN(C[C@H]1N[C@@](CC)(C(=O)OC)[C@H]2C(=O)N(Cc3ccccc3)C(=O)[C@@H]12)S(=O)(=O)c1ccc(C)cc1,81*,-1,14,9,7,-69
CO[C@@H]1CN(C)C(=O)c2cc(NC(C)=O)ccc2OC[C@@H](C)N(Cc2ccccn2)C[C@@H]1C,·,·,·,10,2,2
C=CCn1c(SCc2c(C)noc2C)nc2ccccc2c1=O,62*,?,·,·,·,·
Cc1ccc(NC(=O)c2sc(Cl)nc2C)c(C)c1,-29,1,-7,5,·,·
Cc1nc(N2CCN(S(=O)(=O)c3ccccc3C#N)CC2)c2c(-c3cccs3)csc2n1,19,-4,72*,-4,17,13
C[C@@H]1CN([C@@H](C)CO)S(=O)(=O)c2ccc(C3=CCCC3)cc2O[C@@H]1CN(C)Cc1ccccn1,·,·,-5,-6,5,0
C[C@H](CO)N1C[C@H](C)[C@@H](CN(C)CC2CC2)Oc2ccc(NC(=O)Nc3ccc(F)cc3)cc2CC1=O,11[16.7 µM],·,11,·,1,5
CN(C)c1ccc(NC(=O)CSc2nc(N)c(C(=O)Nc3ccc(N(C)C)cc3)s2)cc1,41*,-3,4,-4,·,·
C[C@@H]1CN([C@@H](C)CO)S(=O)(=O)c2ccc(-c3ccc(F)cc3)cc2O[C@@H]1CN(C)Cc1cccc(F)c1,35[16.7 µM],·,·,·,21,·
CCC(C)[C@H](N)c1cn([C@@H](Cc2cc3ccccc3[nH]2)C(=O)N2CCNCC2)nn1 (stereo not given in full),-3,-3,11,0,-3,30*
CC(C)CC#Cc1cnc2c(c1)C(=O)N([C@H](C)CO)C[C@@H](C)[C@@H](CN(C)C(=O)c1cccnc1)O2,-21[16.7 µM],·,·,·,2,-1
